24 molecules from ChEMBL document CHEMBL4033682, “Discovery of indolin-2-one derivatives as potent PAK4 inhibitors: Structure-activity relationship analysis, biological evaluation and molecular docking study” (Bioorg Med Chem, 2017) can be followed below.

Structures are written as SMILES. Activity calls are given as the source filed them. No cut-off for these calls is given here. Some results are limits rather than exact numbers.

Assay [1] has as its target T1, Serine/threonine-protein kinase PAK 4 (Homo sapiens, UniProt O96013). Put plainly: Inhibition of PAK4 (unknown origin) using substrate S2 after 60 mins by HTRF assay.
Target sequence in this assay (O96013 whole entry): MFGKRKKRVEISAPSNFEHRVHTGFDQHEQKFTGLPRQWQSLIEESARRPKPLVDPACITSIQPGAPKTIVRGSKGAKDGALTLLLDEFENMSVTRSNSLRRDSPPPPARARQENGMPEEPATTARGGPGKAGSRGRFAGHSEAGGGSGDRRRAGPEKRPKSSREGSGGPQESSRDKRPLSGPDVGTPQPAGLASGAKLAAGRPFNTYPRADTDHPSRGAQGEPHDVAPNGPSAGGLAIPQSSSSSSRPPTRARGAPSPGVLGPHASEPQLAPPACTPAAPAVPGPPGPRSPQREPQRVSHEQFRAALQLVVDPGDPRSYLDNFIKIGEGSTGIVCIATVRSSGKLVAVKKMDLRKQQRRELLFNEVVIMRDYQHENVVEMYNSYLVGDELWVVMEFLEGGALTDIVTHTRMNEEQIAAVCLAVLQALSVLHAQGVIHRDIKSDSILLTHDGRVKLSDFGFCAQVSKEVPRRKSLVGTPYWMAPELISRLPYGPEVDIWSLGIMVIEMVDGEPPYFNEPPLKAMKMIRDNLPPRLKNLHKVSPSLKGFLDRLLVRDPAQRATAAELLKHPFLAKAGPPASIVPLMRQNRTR
Assay [2] deals with HT-1080. Put plainly: Growth inhibition of human HT1080 cells after 72 hrs by CCK8 assay. Type of assay: functional, cell-based. The note with it: HT-1080, 72 h. Put shortly:
(§1)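 Cells seeded in 96-well plates and exposed to various compound concentrations on the seeding day, cultured 72 h at 37 °C. Proliferation read by CCK-8.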
Background: Tetrazolium assays rely on reduction of a dye to a coloured formazan, in cell work by metabolically active cells.

In assay [3] the test system is MCF7. Put plainly: Growth inhibition of human MCF7 cells after 72 hrs by CCK8 assay. Type of assay: functional, cell-based. To be noted: MCF7, 72 h. The gist of the method:
as §1

Assay [4] deals with A549. In words: Growth inhibition of human A549 cells after 72 hrs by CCK8 assay. Type of assay: functional, cell-based. To be noted: A549, 72 h. Put shortly: as §1
In assay [5] the test system is A549. In words: Cell cycle arrest in human A549 cells assessed as accumulation at S phase at 5 uM after 72 hrs by propidium iodide staining based flow cytometry (reference value: 37.39%). Type of assay: functional. For orientation: In flow cytometry, cells or beads pass a laser one at a time.
Assay [6] concerns the target T1, Serine/threonine-protein kinase PAK 4. Put plainly: Inhibition of PAK4 in human A549 cells assessed as reduction in LIMK1 phosphorylation after 72 hrs by Western blot analysis. Type of assay: cell-based. (In general: Immunoblotting shows a protein as a band on a membrane.)
Target sequence in this assay (O96013 whole entry, looked up): as the sequence (O96013 whole entry) above
For assay [7], the system named is A549. In words: Induction of apoptosis in human A549 cells assessed as necrotic cells at 1 uM after 72 hrs by Annexin-V/7AAD staining based flow cytometry (reference value: 0.65%). Format: functional.
Assay [8] concerns the target T1, Serine/threonine-protein kinase PAK 4. In words: Inhibition of PAK4 in human A549 cells assessed as reduction in cofilin phosphorylation after 72 hrs by Western blot analysis. Format: cell-based.
Target sequence in this assay (O96013 whole entry, looked up): as the sequence (O96013 whole entry) above
For assay [9], the system named is A549. Put plainly: Cell cycle arrest in human A549 cells assessed as accumulation at G1 phase at 5 uM after 72 hrs by propidium iodide staining based flow cytometry (reference value: 44.99%). Format: functional.
In assay [10] the test system is A549. In words: Cell cycle arrest in human A549 cells assessed as accumulation at G2 phase at 5 uM after 72 hrs by propidium iodide staining based flow cytometry (reference value: 17.62%). Format: functional.
Assay [11] relates to A549. In words: Induction of apoptosis in human A549 cells assessed as live cells at 1 uM after 72 hrs by Annexin-V/7AAD staining based flow cytometry (reference value: 93.98%). Type of assay: functional.
Assay [12] deals with A549. In words: Cell cycle arrest in human A549 cells assessed as accumulation at S phase at 1 uM after 72 hrs by propidium iodide staining based flow cytometry (reference value: 37.39%). Format: functional.
For assay [13], the system named is A549. Put plainly: Induction of apoptosis in human A549 cells assessed as early apoptotic cells at 5 uM after 72 hrs by Annexin-V/7AAD staining based flow cytometry (reference value: […]). Type of assay: functional.
Assay [14] relates to A549. Put plainly: Antimigratory activity against human A549 cells at 5 uM […] by crystal violet staining based transwell chamber assay. Format: functional, cell-based.
Assay [15] deals with A549. In words: Induction of apoptosis in human A549 cells assessed as live cells at 5 uM after 72 hrs by Annexin-V/7AAD staining based flow cytometry (reference value: 93.98%). Format: functional.
Assay [16] relates to A549. Put plainly: Induction of apoptosis in human A549 cells assessed as early apoptotic cells at 1 uM after 72 hrs by Annexin-V/7AAD staining based flow cytometry (reference value: […]). Type of assay: functional.
The subject of assay [17] is A549. In words: Cell cycle arrest in human A549 cells assessed as accumulation at G2 phase at 1 uM after 72 hrs by propidium iodide staining based flow cytometry (reference value: 17.62%). Type of assay: functional.
Assay [18] concerns A549. In words: Induction of apoptosis in human A549 cells after 72 hrs by Annexin-V/7AAD staining based flow cytometry. Format: functional, cell-based.
Assay [19] deals with T1, Serine/threonine-protein kinase PAK 4. Put plainly: Inhibition of PAK4 phosphorylation in human A549 cells after 2 hrs by Western blot analysis. Format: cell-based. Put shortly:
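A549 cells treated with indicated dose for 2 h, lysed in SDS sample buffer, resolved by 10% SDS-PAGE, transferred to nitrocellulose, probed for phospho-PAK4 and PAK4 (GAPDH loading control) with HRP-conjugated secondary antibodies, detected by enhanced chemiluminescence.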
Target sequence in this assay (O96013 whole entry, looked up): as the sequence (O96013 whole entry) above

For assay [20], the system named is A549. In words: Induction of apoptosis in human A549 cells assessed as late apoptotic cells at 1 uM after 72 hrs by Annexin-V/7AAD staining based flow cytometry (reference value: 2.95%). Type of assay: functional.
In assay [21] the test system is A549. Put plainly: Anti-invasive activity against human A549 cells at 5 uM […] by crystal violet staining based matrigel invasion chamber assay. Type of assay: functional, cell-based.
The subject of assay [22] is A549. In words: Induction of apoptosis in human A549 cells assessed as late apoptotic cells at 5 uM after 72 hrs by Annexin-V/7AAD staining based flow cytometry (reference value: 2.95%). Format: functional.
Assay [23] relates to A549. In words: Induction of apoptosis in human A549 cells assessed as necrotic cells at 5 uM after 72 hrs by Annexin-V/7AAD staining based flow cytometry (reference value: 0.65%). Format: functional.
Assay [24] relates to A549. In words: Cell cycle arrest in human A549 cells assessed as accumulation at G1 phase at 1 uM after 72 hrs by propidium iodide staining based flow cytometry (reference value: 44.99%). Format: functional.

With `O=C1Nc2ccc(C(=O)N[C@H](CO)c3ccccc3)cc2/C1=C/c1ncc[nH]1`, the IC50 in assay [1] (read-out: IC50) worked out at 281 nM.
As for `O=C1Nc2ccc(C(=O)N[C@H](CO)c3ccccc3)cc2/C1=C/c1cnc[nH]1`, the IC50 in [2] is 7900 nM; in [3] it was 10800 nM; in assay [4], 3700 nM.
Turning to `O=C1Nc2ccc(C(=O)N[C@H](CO)c3ccc(F)cc3)cc2/C1=C/c1ccc[nH]1`, in [1] (read-out: IC50), the IC50 came out at 54 nM.
As to `N#Cc1cc2c(cc1C(=O)N[C@H](CO)c1ccccc1)/C(=C/c1ccc[nH]1)C(=O)N2`, the IC50 in [1] (read-out: IC50) was 1540 nM.
For the molecule `Cc1cc(C)c(/C=C2\C(=O)Nc3ccc(C(=O)N[C@H](CO)c4ccccc4)cc32)[nH]1`, the Activity in [5] was 38.47%; in assay [7], 5.14%; in assay [9], 27.78%; in [10], 33.75%; in assay [11] it was 70.56%; in [12], 39.92%. For the same molecule, the Activity in assay [13] is 32.18%; in [15] it was 26.23%; in [16] it was 8.44%; in assay [17], 24.37%; in assay [18], “Dose-dependent effect”; in assay [20], 15.46%. The Activity in assay [22] turned out to be 33.22%; in assay [23], 8.36%; in assay [24] it was 35.7%. Besides, the inhibition result in [6], in assay [8] and in assay [19] was “Dose-dependent effect” in each case. Besides, the IC50 was 6770 nM in assay [2]; 2110 nM in assay [3]; 830 nM in assay [4]; 27 nM in assay [1] (read-out: IC50); 27.5 nM in [1] (read-out: pIC50 (converted)). Also, the result in [14] and in assay [21] was Active.
As to `O=C1Nc2ccc(C(=O)N[C@H](CO)c3ccccc3Cl)cc2/C1=C/c1ccc[nH]1`, the IC50 in assay [1] (read-out: IC50) came out at 199 nM.
For the molecule `O=C1Nc2ccc(C(=O)NCCO)cc2/C1=C/c1ccc[nH]1`, in assay [1] (read-out: IC50), the IC50 stood at 1260 nM.
On to `O=C1Nc2ccc(C(=O)N[C@H](CO)c3ccccc3)cc2C1=Cc1ccccn1`, for which the IC50 in [1] (read-out: IC50) is greater than 10000 nM.
As for `CC(C)(C)[C@@H](CO)NC(=O)c1ccc2c(c1)/C(=C/c1ccc[nH]1)C(=O)N2`, the IC50 in [1] (read-out: IC50) was found to be 634 nM.
As for `O=C1Nc2ccc(C(=O)NCCCO)cc2/C1=C/c1ccc[nH]1`, in [1] (read-out: IC50), the IC50 is 3150 nM.
As to `O=C1Nc2cc(F)c(C(=O)N[C@H](CO)c3ccccc3)cc2/C1=C/c1ccc[nH]1`, the IC50 in assay [1] (read-out: IC50) came to 718 nM.
For `O=C1Nc2ccc(C(=O)N[C@@H](CO)c3ccccc3)cc2/C1=C/c1ccc[nH]1`, in [1] (read-out: IC50), the IC50 worked out at 3380 nM.
`O=C1Nc2cc(Br)c(C(=O)N[C@H](CO)c3ccccc3)cc2/C1=C/c1ccc[nH]1`: in assay [1] (read-out: IC50), the IC50 stood at 1200 nM.
Consider `O=C1Nc2ccc(C(=O)N[C@H](CO)c3ccccc3)cc2/C1=C/c1ccco1` (stereo in doubt), for which the IC50 in [1] (read-out: IC50) amounted to 802 nM.
`O=C1Nc2ccc(C(=O)N[C@H](CO)c3ccccc3)cc2/C1=C/c1ccn[nH]1`: the IC50 in assay [1] (read-out: IC50) was found to be 379 nM.
Take `O=C1Nc2ccc(C(=O)N[C@H](CO)c3ccccc3)cc2/C1=C/c1cccs1`: in assay [1] (read-out: IC50), the IC50 came to 1290 nM.
Regarding `CC(C)[C@@H](CO)NC(=O)c1ccc2c(c1)/C(=C/c1ccc[nH]1)C(=O)N2`, the IC50 in [1] (read-out: IC50) came out at 2350 nM.
Regarding `Cn1cc(-c2cc3c(cc2C(=O)N[C@H](CO)c2ccccc2)/C(=C/c2ccc[nH]2)C(=O)N3)cn1`, in assay [1] (read-out: IC50), the IC50 was determined as 1990 nM.
Turning to `O=C1Nc2ccc(C(=O)N[C@H](CCO)c3ccccc3)cc2/C1=C/c1ccc[nH]1`, the IC50 in [1] (read-out: IC50) was 5010 nM.
For `O=C1Nc2cc(Cl)c(C(=O)N[C@H](CO)c3ccccc3)cc2/C1=C/c1ccc[nH]1`, in [1] (read-out: IC50), the IC50 amounted to 1420 nM.
Consider `Cn1nccc1-c1cc2c(cc1C(=O)N[C@H](CO)c1ccccc1)/C(=C/c1ccc[nH]1)C(=O)N2`, for which, in [1] (read-out: IC50), the IC50 stood at 1450 nM.
As for `O=C1Nc2ccc(C(=O)N[C@H](CO)c3ccccc3)cc2/C1=C/c1ccc[nH]1`, the IC50 in assay [2] was 980 nM; in assay [3], 6560 nM; in [4] it was 2370 nM; in [1] (read-out: IC50), 22 nM; in assay [1] (read-out: pIC50 (converted)), 21.9 nM.
As to `O=C1Nc2ccc(C(=O)N[C@H](CO)c3ccc(Cl)cc3)cc2/C1=C/c1ccc[nH]1`, the IC50 in [1] (read-out: IC50) is 391 nM.
As for `O=C1Nc2ccc(C(=O)N[C@H](CO)Cc3ccccc3)cc2/C1=C/c1ccc[nH]1`, in assay [1] (read-out: IC50), the IC50 is 304 nM.
